In ChEMBL document CHEMBL1146906, “Novel potent anticonvulsant agent containing a tetrahydroisoquinoline skeleton” (2006):

test system: Mus musculus; assay: Anticonvulsant activity against tonic phase of audiogenic seizures in ip dosed DBA/2 mouse; format: functional; conditions: DBA/2, ip
How it was run: (§1)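 DBA/2 mice of either sex, groups of 10, given vehicle or each dose intraperitoneally, then exposed to auditory stimulation […]. Incidence of each seizure phase scored. ED50 per phase from dose-response curves fitted by Litchfield and Wilcoxon method. Groups compared by Fisher's exact probability test.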

Going from COc1cc2c(cc1OC)C(c1ccc(Cl)cc1)N(C(=O)CN1CCOCC1)CC2 (stereo not drawn) to COc1cc2c(cc1OC)C(c1ccc(F)cc1)N(C(=O)CN1CCOCC1)CC2 (stereo not drawn), the ED50 falls from 82.8 µmol/kg to 46.9 µmol/kg.

Going from CCN(CC)CC(=O)N1CCc2cc(OC)c(OC)cc2C1c1ccc([N+](=O)[O-])cc1 (stereo not drawn) to CCN(CC)CC(=O)N1CCc2cc(OC)c(OC)cc2C1c1cccc([N+](=O)[O-])c1 (stereo not drawn), the ED50 falls from > 100 µmol/kg to 16.7 µmol/kg.

First: CCN(CC)CC(=O)N1CCc2cc(OC)c(OC)cc2C1c1cccc(N)c1 (stereo not drawn)
Second: CCN(CC)CC(=O)N1CCc2cc(OC)c(OC)cc2C1c1ccc(N)cc1 (stereo not drawn)
The ED50 of the first is higher: 50.5 µmol/kg for the first, 49 µmol/kg for the second.

Going from CCN(CC)CC(=O)N1CCc2cc(OC)c(OC)cc2C1c1ccc(Cl)cc1 (stereo not drawn) to CCN(CC)CC(=O)N1CCc2cc(OC)c(OC)cc2C1c1ccc(F)cc1 (stereo not drawn), the ED50 rises from 11.8 µmol/kg to 33 µmol/kg.

Going from COc1cc2c(cc1OC)C(c1ccccc1)N(C(=O)CN1CCCCC1)CC2 (stereo not drawn) to COc1cc2c(cc1OC)C(c1cccc(N)c1)N(C(=O)CN1CCCCC1)CC2 (stereo not drawn), the ED50 falls from > 100 µmol/kg to 47.3 µmol/kg.

First: COc1cc2c(cc1OC)C(c1ccc([N+](=O)[O-])cc1)N(C(=O)CN1CCOCC1)CC2 (stereo not drawn)
Second: COc1cc2c(cc1OC)C(c1cccc([N+](=O)[O-])c1)N(C(=O)CN1CCOCC1)CC2 (stereo not drawn)
The ED50 of the first is lower: 56.5 µmol/kg for the first, > 100 µmol/kg for the second.

First: COc1cc2c(cc1OC)C(c1cccc(N)c1)N(C(=O)CN1CCOCC1)CC2 (stereo not drawn)
Second: COc1cc2c(cc1OC)C(c1ccc(N)cc1)N(C(=O)CN1CCOCC1)CC2 (stereo not drawn)
The ED50 of the first is lower: 34.3 µmol/kg for the first, 63.4 µmol/kg for the second.

First: CC(=O)N1N=C(c2ccc(N)cc2)c2cc3c(cc2C[C@H]1C)OCO3 [TALAMPANEL]
Second: COc1cc2c(cc1OC)C(c1ccc(N)cc1)N(C(=O)CN1CCCCC1)CC2 (stereo not drawn)
The ED50 of the first is lower: 9.7 µmol/kg for the first, 45.3 µmol/kg for the second.

First: COc1cc2c(cc1OC)C(c1ccc(Cl)cc1)N(C(=O)CN1CCCCC1)CC2 (stereo not drawn)
Second: COc1cc2c(cc1OC)C(c1ccc(F)cc1)N(C(=O)CN1CCCCC1)CC2 (stereo not drawn)
The ED50 of the first is lower: 17 µmol/kg for the first, 63 µmol/kg for the second.

Compared with COc1cc2c(cc1OC)C(c1ccc(Br)cc1)N(C(=O)CN1CCOCC1)CC2 (stereo not drawn), COc1cc2c(cc1OC)C(c1ccccc1)N(C(=O)CN1CCOCC1)CC2 (stereo not drawn) is higher in ED50: 83.8 µmol/kg for the first, > 100 µmol/kg for the second.

Compared with COc1cc2c(cc1OC)C(c1ccc([N+](=O)[O-])cc1)N(C(=O)CN1CCCCC1)CC2 (stereo not drawn), COc1cc2c(cc1OC)C(c1cccc([N+](=O)[O-])c1)N(C(=O)CN1CCCCC1)CC2 (stereo not drawn) is lower in ED50: > 100 µmol/kg for the first, 82.8 µmol/kg for the second.

Compared with CCN(CC)CC(=O)N1CCc2cc(OC)c(OC)cc2C1c1ccccc1 (stereo not drawn), CCN(CC)CC(=O)N1CCc2cc(OC)c(OC)cc2C1c1ccc(Br)cc1 (stereo not drawn) is lower in ED50: 34.8 µmol/kg for the first, 24.7 µmol/kg for the second.

biological target: Glutamate receptor ionotropic, AMPA (Rattus norvegicus) (UniProt P19491+P19492+P19493+P19490); assay: Displacement of [3H]AMPA from AMPA receptor at 0.5 uM; format: protein-complex assay; conditions: not given
How it was run: (§2)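 Radioligand binding assays run at 0.5 µM test compound, using [3H]AMPA, [3H]CGP 39653 or [3H]kainic acid as ligand.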

With COc1cc2c(cc1OC)C(c1ccc(Br)cc1)N(C(=O)CN1CCCCC1)CC2 (stereo not drawn) the Activity was < 6%.

test system: Mus musculus; assay: Anticonvulsant activity against clonic phase of audiogenic seizures in ip dosed DBA/2 mouse; format: functional; conditions: DBA/2, ip; how it was run: as §1

Compared with COc1cc2c(cc1OC)C(c1ccc(Cl)cc1)N(C(=O)CN1CCOCC1)CC2 (stereo not drawn), COc1cc2c(cc1OC)C(c1ccc(F)cc1)N(C(=O)CN1CCOCC1)CC2 (stereo not drawn) is lower in ED50: > 100 µmol/kg for the first, 71.7 µmol/kg for the second.

Going from CCN(CC)CC(=O)N1CCc2cc(OC)c(OC)cc2C1c1ccc([N+](=O)[O-])cc1 (stereo not drawn) to CCN(CC)CC(=O)N1CCc2cc(OC)c(OC)cc2C1c1cccc([N+](=O)[O-])c1 (stereo not drawn), the ED50 falls from > 100 µmol/kg to 38.6 µmol/kg.

Going from CCN(CC)CC(=O)N1CCc2cc(OC)c(OC)cc2C1c1cccc(N)c1 (stereo not drawn) to CCN(CC)CC(=O)N1CCc2cc(OC)c(OC)cc2C1c1ccc(N)cc1 (stereo not drawn), the ED50 falls from 111 µmol/kg to 80.2 µmol/kg.

Compared with CCN(CC)CC(=O)N1CCc2cc(OC)c(OC)cc2C1c1ccc(Cl)cc1 (stereo not drawn), CCN(CC)CC(=O)N1CCc2cc(OC)c(OC)cc2C1c1ccc(F)cc1 (stereo not drawn) is higher in ED50: 24.7 µmol/kg for the first, 44.5 µmol/kg for the second.

Compared with COc1cc2c(cc1OC)C(c1ccccc1)N(C(=O)CN1CCCCC1)CC2 (stereo not drawn), COc1cc2c(cc1OC)C(c1cccc(N)c1)N(C(=O)CN1CCCCC1)CC2 (stereo not drawn) is lower in ED50: > 100 µmol/kg for the first, 70.2 µmol/kg for the second.

COc1cc2c(cc1OC)C(c1ccc([N+](=O)[O-])cc1)N(C(=O)CN1CCOCC1)CC2 (stereo not drawn) and COc1cc2c(cc1OC)C(c1cccc([N+](=O)[O-])c1)N(C(=O)CN1CCOCC1)CC2 (stereo not drawn) cannot be ordered by ED50: > 100 µmol/kg for the first, > 100 µmol/kg for the second.

Going from COc1cc2c(cc1OC)C(c1cccc(N)c1)N(C(=O)CN1CCOCC1)CC2 (stereo not drawn) to COc1cc2c(cc1OC)C(c1ccc(N)cc1)N(C(=O)CN1CCOCC1)CC2 (stereo not drawn), the ED50 rises from 63.4 µmol/kg to 87.5 µmol/kg.

Compared with COc1cc2c(cc1OC)C(c1ccc(N)cc1)N(C(=O)CN1CCCCC1)CC2 (stereo not drawn), COc1cc2c(cc1OC)C(c1ccc(Cl)cc1)N(C(=O)CN1CCCCC1)CC2 (stereo not drawn) is lower in ED50: 84.9 µmol/kg for the first, 39.8 µmol/kg for the second.

COc1cc2c(cc1OC)C(c1ccc(Br)cc1)N(C(=O)CN1CCOCC1)CC2 (stereo not drawn) and COc1cc2c(cc1OC)C(c1ccccc1)N(C(=O)CN1CCOCC1)CC2 (stereo not drawn) cannot be ordered by ED50: > 100 µmol/kg for the first, > 100 µmol/kg for the second.

COc1cc2c(cc1OC)C(c1ccc([N+](=O)[O-])cc1)N(C(=O)CN1CCCCC1)CC2 (stereo not drawn) and COc1cc2c(cc1OC)C(c1cccc([N+](=O)[O-])c1)N(C(=O)CN1CCCCC1)CC2 (stereo not drawn) cannot be ordered by ED50: > 100 µmol/kg for the first, > 100 µmol/kg for the second.

Going from COc1cc2c(cc1OC)C(c1ccc(F)cc1)N(C(=O)CN1CCCCC1)CC2 (stereo not drawn) to CCN(CC)CC(=O)N1CCc2cc(OC)c(OC)cc2C1c1ccc(Br)cc1 (stereo not drawn), the ED50 falls from 82.8 µmol/kg to 50.5 µmol/kg.

Compared with COc1cc2c(cc1OC)C(c1ccc(N)cc1)=NNC(=O)C2, CCN(CC)CC(=O)N1CCc2cc(OC)c(OC)cc2C1c1ccccc1 (stereo not drawn) is higher in ED50: 15 µmol/kg for the first, 49.1 µmol/kg for the second.

biological target: Glutamate NMDA receptor (Rattus norvegicus) (UniProt P35439+Q00959+Q00960+Q00961+Q62645+Q8VHN2+Q9R1M7); assay: Displacement of [3H]CGP-39653 from NMDA receptor at 0.5 uM; format: protein-complex assay; conditions: not given; how it was run: as §2

For COc1cc2c(cc1OC)C(c1ccc(Br)cc1)N(C(=O)CN1CCCCC1)CC2 (stereo not drawn), the Activity was < 6%.

organism: Rattus norvegicus; assay: Inhibition of AMPA-induced membrane current in Wistar rat olfactory cortex at 0.5 uM by voltage clamp method; format: functional; design: scale not given: the % may be the effect or the level left; conditions: not given
How it was run: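 Transverse olfactory cortex slices from male Wistar rats, kept in oxygenated Krebs solution and superfused with 1 µM TTX. Neurons voltage-clamped at -70 mV. Test agent diluted from DMSO stock into Krebs (0.1-1% v/v DMSO) and pre-incubated 10 min. Peak inward currents evoked by 0.25-5 µM AMPA measured. Pooled means, N = 7.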

Going from COc1cc2c(cc1OC)C(c1ccc(Cl)cc1)N(C(C)=O)CC2 (stereo not drawn) to COc1cc2c(cc1OC)C(c1ccc(Br)cc1)N(C(=O)CN1CCCCC1)CC2 (stereo not drawn), the Activity falls from 7% to 6%.

biological target: Glutamate receptor ionotropic, kainate (Rattus norvegicus) (UniProt P22756+Q01812+P42260+P42264+Q63273); assay: Displacement of [3H]kainic acid from kainate receptor at 0.5 uM; format: protein-complex assay; conditions: not given; how it was run: as §2

With COc1cc2c(cc1OC)C(c1ccc(Br)cc1)N(C(=O)CN1CCCCC1)CC2 (stereo not drawn) the Activity was < 6%.
